Only some compounds are listed: those with a hit (about 0.79% of all), similar ones and a draw of the others.
bIAP act: increases bovine intestinal alkaline phosphatase activity; purified bovine IAP, CDP-star luminescence, 30 min; hits give high values; fold of DMSO-control signal, blank-subtracted; activation factor at 20 µM; actives 0.17% (n = 200,000); AID 1016;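 active means activation factor of 2 or more at 20 µM, a signal rise over negative controls twice the positive control's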
hIAP act: human IAP activation; P09923; activation factor at 10 µM; AID 2524; actives 0.16% (n = 330,000); purified human IAP, CDP-Star luminescence, 30 min; hits give high values; 1 = vehicle-only enzyme, 0 = enzyme-free background;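 active means activation factor of the enzyme at least 2-fold when tested at 20 µM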
Target sequence (P09923 whole entry, looked up): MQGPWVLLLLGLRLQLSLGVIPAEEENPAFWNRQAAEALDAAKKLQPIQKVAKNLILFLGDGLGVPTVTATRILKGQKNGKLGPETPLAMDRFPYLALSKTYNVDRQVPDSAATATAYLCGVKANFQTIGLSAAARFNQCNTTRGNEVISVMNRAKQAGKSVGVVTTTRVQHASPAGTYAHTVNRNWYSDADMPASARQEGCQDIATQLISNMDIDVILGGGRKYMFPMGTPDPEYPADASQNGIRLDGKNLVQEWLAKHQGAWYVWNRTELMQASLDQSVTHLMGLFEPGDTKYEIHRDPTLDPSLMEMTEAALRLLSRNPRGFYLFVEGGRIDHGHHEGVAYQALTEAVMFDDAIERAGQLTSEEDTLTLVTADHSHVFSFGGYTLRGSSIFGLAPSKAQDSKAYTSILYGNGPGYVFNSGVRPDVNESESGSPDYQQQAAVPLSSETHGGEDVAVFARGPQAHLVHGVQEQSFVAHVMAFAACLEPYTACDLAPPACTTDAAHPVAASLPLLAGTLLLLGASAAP
mIAP act: mouse IAP activation. muIAP, CDP-Star luminescence, 30 min; hits give high values; 1 = vehicle-only enzyme signal, 0 = enzyme-free wells. activation factor at 10 µM. actives 0.24% (n = 330,000);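 active means activation factor of at least 2 at 20 µM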
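Assay system: mouse IAP enzyme / Compound: DMSO-dissolved test compounds / Timing: 30 min, room temperature / Measured by: luminescence from enzymatic CDP-Star hydrolysis / Control set: DMSO-only wells, enzyme-free buffer wells as negative control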
hIAP inh: blocks human intestinal alkaline phosphatase. AID 2544. P09923. actives 0.12% (n = 330,000). inhibition, % at 10 µM. purified IAP, CDP-Star luminescence, 30 min;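 active means inhibition reaching a set limit with compound at 10 µM in the primary screen, cut at about 35% in these data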;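 further: plate controls were DMSO wells with enzyme for no effect and no-enzyme buffer wells for full effect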
bIAP inhibitor: blocks bovine intestinal alkaline phosphatase activity; purified bovine IAP, CDP-star luminescence, 30 min; inhibition, % at 20 µM; 190,000 tested, under 10 active;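 active means over 50% inhibition of intestinal alkaline phosphatase at 20 µM in the single-dose screen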
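System: Purified bovine intestinal alkaline phosphatase (IAP) enzyme | Input: IAP diluted 1/65,000,000 in the well | Also added: CDP-star chemiluminescent phosphatase substrate, 30 µM final | Dosing: 20 µM single dose | Times: Enzyme reaction for 30 min at room temperature | Detection: Luminescence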
mIAP inh: mouse IAP inhibition. purified mouse IAP, CDP-Star luminescence, 30 min. inhibition, % at 10 µM. actives 0.2% (n = 330,000). AID 2806;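 active means inhibition of at least 40% at 10 µM in the primary screen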;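 further: plate controls were DMSO with enzyme for no effect and no enzyme wells for full effect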
Starred values were filed as active, the others as inactive; i = inactive; / = not tested or not shown.

SMILES | bIAP act | hIAP act | mIAP act | hIAP inh | bIAP inhibitor | mIAP inh
COc1cc(CNCCc2c[nH]c3ccccc23)ccc1OCc1ccc(F)cc1 | 2.9* | 0.85 | 0.93 | 15 | -187 | 7
N#CC1=C2SCN(c3ccccc3)CN2C(=O)CC1c1cccs1 (configuration not stated) | 0.9 | 1 | 0.65 | -2 | 6 | 35
CSCCC(NC(=O)c1ccccc1Cl)C(=O)NNC(=O)c1csc(N2CCOCC2)n1 (configuration not stated) | / | 1.8 | 1 | -81 | / | -2
O=C(NN1C(=O)/C(=C/c2cc([N+](=O)[O-])ccc2O)SC1=S)c1ccccc1O | / | 1.1 | 0.49 | -5 | / | 51*
COC(=O)c1ccc([C@H]2CC(=O)O2)cc1 | / | 0.97 | 0.99 | 3 | / | 1
O=C(Nc1ccc2c(c1)CCC2)Nc1ccccc1F | / | 1.2 | 2* | -18 | / | -102
O=C(OCc1ccccc1)/C(=C/c1ccccc1Cl)NC(=O)c1ccco1 | / | 0.95 | 0.87 | 5 | / | 13
CC(NC(=O)Nc1ccc(Cl)cc1)C(c1cccs1)N1CCOCC1 (configuration not stated) | 1.2 | 1.2 | 2.4* | -19 | -20 | -137
C[C@H](CO)N1C[C@H](C)[C@@H](CN(C)C(=O)Nc2ccc3c(c2)OCO3)Oc2ccc(NC(=O)Nc3ccc4c(c3)OCO4)cc2C1=O | / | 1.2 | 2.4* | -15 | / | -139
O=C(Nc1ccncc1)Nc1ccc(F)c(Cl)c1 | 1 | 0.95 | 1.6 | 4 | 4 | -64
Cc1ccc(NC(=O)CSCC(=O)OC(C)C(=O)Nc2ccccc2C)cc1 (configuration not stated) | / | 1 | 0.94 | -3 | / | 6
Cc1oc2cc3oc(=O)c(CCC(=O)NCCCN4CCOCC4)c(C)c3cc2c1C | / | 0.94 | 0.87 | 6 | / | 13
COc1ccccc1-n1c(CNC(=O)c2ccco2)n[nH]c1=S | / | 0.98 | 0.93 | 2 | / | 7
OC[C@@H]1[C@@H](c2ccc(Cl)cc2)C(c2ccc(F)cc2)=NN1c1ccccc1 | / | / | 2* | / | / | -102
O=c1cc(-c2ccc(O)cc2)oc2c(C3OCC(O)C(O)C3O)c(O)c(C3OC(CO)C(O)C(O)C3O)c(O)c12 (configuration not stated) | / | 1 | 0.57 | -1 | / | 43*
Cc1cccn2c(=O)c3cc(C(=O)NC4CCCC4)c(=N)n(CCCN4CCOCC4)c3nc12 | / | 0.96 | 0.97 | 4 | / | 3
COc1cc(C(=O)N/C(=C\c2cn(C)c3ccccc23)C(=O)NCCCN2CCOCC2)cc(OC)c1OC | / | 1 | 1.1 | -2 | / | -7
C/C(=N\Nc1cccc2cccnc12)c1ccccc1O | 1 | 0.96 | 0.92 | 4 | 2 | 8
CC(C(=O)NCc1ccco1)n1ccc2cc(S(=O)(=O)N3CCCC3)ccc21 (configuration not stated) | / | 1.1 | 1 | -5 | / | -4
COc1ccc(N2C(=O)N3[C@H](c4cccc(C)c4)[C@@H]4C(=O)N(Cc5ccccc5)C(=O)[C@@H]4[C@]3(Cc3ccccc3)C2=O)cc1 | / | 1.2 | 1.1 | -18 | / | -6
Cc1ccc(NC(=O)CSc2nc3ccccc3c(=O)n2CCCN2CCCCC2)cc1C | 2.4* | 1.1 | 1.2 | -13 | -141 | -16
Cc1ccc(C(=O)C(NC(=O)c2ccco2)Nc2sc3c(c2C(N)=O)CCCC3)cc1 (configuration not stated) | 3.6* | 1.1 | 0.89 | -12 | -263 | 11
Cc1cc(C)n2nc(C(=O)OCC(=O)NCc3ccc(Cl)cc3)nc2n1 | / | 1 | 1.1 | -2 | / | -7
S=C(Nc1ccc(Cl)cc1)NC1CC2CCC(C1)N2Cc1ccccc1 (configuration not stated) | 1.1 | 1.3 | 2.3* | -26 | -15 | -126
CCOC(=O)Cc1csc(NC(=O)CN2C(=O)c3ccccc3C2=O)n1 | / | 1 | 1 | -2 | / | 0
SMILES | bIAP act | hIAP act | mIAP act | hIAP inh | bIAP inhibitor | mIAP inh
CCc1nn(CC(=O)NCCC2=CCCCC2)c(=O)c2cc3cc(F)ccc3n12 | / | 1.1 | 1.1 | -5 | / | -14
Cn1c(CN2CCCC2)nc2cc(NC(=O)Nc3ccccc3)ccc21 | 2.3* | 0.99 | 1.3 | 1 | -131 | -26
CCn1c(C)nc2cc(C(=O)NNC(=S)Nc3ccc(Cl)cc3)ccc21 | / | 1.9 | 0.99 | -93 | / | 1
S=C(NCCC(c1ccccc1)c1ccccc1)Nc1ccccc1Cl | 1.7 | 0.94 | 6* | 6 | -66 | -499
S=C(Nc1ccc(Br)cc1)NC1CCCC1 | 1.1 | 1.2 | 2.1* | -18 | -11 | -107
Cc1c(CCOC(=O)c2cccc([N+](=O)[O-])c2)sc[n+]1CC(=O)c1ccccc1 | 0.4 | 0.85 | 0.57 | 15 | / | 43*
CCNc1nc(NCC)nc(Oc2ccc(OCc3ccccc3)nn2)n1 | 0.9 | 0.92 | 0.98 | 8 | 10 | 2
FC(F)(F)c1cccc(NC(=S)NCc2ccc(Cl)cc2)c1 | 0.9 | 1.1 | 2.7* | -6 | 10 | -170
Cc1nn(Cc2cccc(Oc3ccccc3)c2)c(C)c1NC(=O)NC12CC3CC(CC(C3)C1)C2 | 1 | 0.96 | 6.8* | 4 | 0 | i
CCN(CC)CCCNC(=O)CNC(=S)N(CCCN1CCOCC1)Cc1cccs1 | 2.1* | 1.1 | 1.1 | -14 | -112 | -6
CCOc1ccc(C(=O)NCC(=O)OCCCC(=O)c2ccc(F)cc2)cc1OCC | / | 0.9 | 1 | 10 | / | -3
COC(=O)[C@H](Cc1ccccc1)NC(=O)Cn1cnc2c(NCc3ccccc3)ncnc21 | / | / | 1.2 | / | / | -6
CCOc1ccc(S(=O)(=O)N2CCN(C(=O)C3CC3C)CC2)cc1 (configuration not stated) | / | 1.2 | 0.94 | -16 | / | 6
O=C(NCCCn1ccnc1)c1cn(-c2ccccc2)nc1-c1ccc(F)cc1 | 2.2* | 1.2 | 1.3 | -21 | -115 | -28
CCc1noc(C)c1C(=O)NCCc1ccc(Cl)cc1 | / | 1 | 1.1 | -2 | / | -6
CC(C)c1ccc(NC(=O)NC2(C(=O)NCc3cccnc3)CCCCC2)cc1 | / | 1.7 | 1.5 | -72 | / | -53
O=C(Nc1ccccc1)Nc1nc(-c2ccc(F)cc2)cs1 | 0.8 | 0.95 | 2.5* | 5 | 19 | -153
COc1ccc(CNC(=S)Nc2ccc(F)c(Cl)c2)cc1OC | 1 | 1.5 | 2.6* | -53 | 4 | -157
C[n+]1ccn(CC(=O)c2ccc(Cl)cc2)c1 | 2.5* | 1 | 0.93 | -4 | -148 | 7
CC1=CC(C)(C)N2C(=O)C3(N=C(N)NC(Nc4ccccc4)=N3)c3cc(C)cc1c32 (configuration not stated) | 2.3* | 0.98 | 2.2* | 2 | -134 | -121
